# Activity calls are given as the source filed them. No cut-off for these calls is given here.
# Columns and labels:
# [1] = target: T1, Protein cereblon/Eukaryotic peptide chain release factor GTP-binding subunit ERF3A/DNA damage-binding protein 1/Cullin-4A (Homo sapiens) (UniProt Q96SW2+Q16531+Q13619+P15170); assay: Protac activity at GSPT1/CUL4/DDB1/CRBN in human RS4:11/IRMI-2 cells harboring p53 hotspot mutation Y236H/R249G assessed as decrease in GSPT1 protein level at 1 to 3 uM after 24 hrs by Western blot analysis; assay type: cell-based
# T1 sequence (P15170 whole entry, looked up): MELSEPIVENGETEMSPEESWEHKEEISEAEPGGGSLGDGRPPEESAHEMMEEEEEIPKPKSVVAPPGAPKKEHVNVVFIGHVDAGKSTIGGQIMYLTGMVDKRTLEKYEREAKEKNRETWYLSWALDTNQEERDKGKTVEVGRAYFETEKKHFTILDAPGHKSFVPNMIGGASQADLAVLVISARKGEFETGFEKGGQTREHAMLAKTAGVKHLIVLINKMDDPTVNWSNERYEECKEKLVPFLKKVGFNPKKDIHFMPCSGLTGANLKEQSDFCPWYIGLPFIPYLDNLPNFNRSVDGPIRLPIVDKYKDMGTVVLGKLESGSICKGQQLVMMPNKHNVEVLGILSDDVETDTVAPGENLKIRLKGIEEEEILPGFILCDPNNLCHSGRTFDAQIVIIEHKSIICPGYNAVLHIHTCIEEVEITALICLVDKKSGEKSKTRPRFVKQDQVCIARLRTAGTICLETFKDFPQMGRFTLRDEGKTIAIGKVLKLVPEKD
# T1 sequence (Q13619 whole entry, looked up): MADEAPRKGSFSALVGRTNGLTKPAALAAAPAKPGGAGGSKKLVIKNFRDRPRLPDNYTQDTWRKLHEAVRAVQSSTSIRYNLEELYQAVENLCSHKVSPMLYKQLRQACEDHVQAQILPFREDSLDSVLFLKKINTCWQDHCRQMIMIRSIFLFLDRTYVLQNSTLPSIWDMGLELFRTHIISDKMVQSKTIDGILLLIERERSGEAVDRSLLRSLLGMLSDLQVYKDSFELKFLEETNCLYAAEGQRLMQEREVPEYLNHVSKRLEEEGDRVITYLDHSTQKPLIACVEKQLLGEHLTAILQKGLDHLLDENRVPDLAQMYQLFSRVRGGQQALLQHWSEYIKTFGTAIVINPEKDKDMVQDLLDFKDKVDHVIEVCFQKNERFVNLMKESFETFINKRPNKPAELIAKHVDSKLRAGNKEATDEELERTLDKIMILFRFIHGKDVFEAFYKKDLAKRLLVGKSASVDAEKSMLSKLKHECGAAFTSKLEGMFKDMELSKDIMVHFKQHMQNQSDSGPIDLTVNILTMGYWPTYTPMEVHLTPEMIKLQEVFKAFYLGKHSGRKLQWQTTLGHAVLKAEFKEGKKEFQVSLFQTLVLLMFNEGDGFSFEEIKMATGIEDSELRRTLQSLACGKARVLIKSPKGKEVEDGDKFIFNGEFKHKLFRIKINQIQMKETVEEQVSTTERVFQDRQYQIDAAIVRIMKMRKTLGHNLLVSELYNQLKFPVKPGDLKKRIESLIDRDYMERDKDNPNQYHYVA
# T1 sequence (Q16531 whole entry, looked up): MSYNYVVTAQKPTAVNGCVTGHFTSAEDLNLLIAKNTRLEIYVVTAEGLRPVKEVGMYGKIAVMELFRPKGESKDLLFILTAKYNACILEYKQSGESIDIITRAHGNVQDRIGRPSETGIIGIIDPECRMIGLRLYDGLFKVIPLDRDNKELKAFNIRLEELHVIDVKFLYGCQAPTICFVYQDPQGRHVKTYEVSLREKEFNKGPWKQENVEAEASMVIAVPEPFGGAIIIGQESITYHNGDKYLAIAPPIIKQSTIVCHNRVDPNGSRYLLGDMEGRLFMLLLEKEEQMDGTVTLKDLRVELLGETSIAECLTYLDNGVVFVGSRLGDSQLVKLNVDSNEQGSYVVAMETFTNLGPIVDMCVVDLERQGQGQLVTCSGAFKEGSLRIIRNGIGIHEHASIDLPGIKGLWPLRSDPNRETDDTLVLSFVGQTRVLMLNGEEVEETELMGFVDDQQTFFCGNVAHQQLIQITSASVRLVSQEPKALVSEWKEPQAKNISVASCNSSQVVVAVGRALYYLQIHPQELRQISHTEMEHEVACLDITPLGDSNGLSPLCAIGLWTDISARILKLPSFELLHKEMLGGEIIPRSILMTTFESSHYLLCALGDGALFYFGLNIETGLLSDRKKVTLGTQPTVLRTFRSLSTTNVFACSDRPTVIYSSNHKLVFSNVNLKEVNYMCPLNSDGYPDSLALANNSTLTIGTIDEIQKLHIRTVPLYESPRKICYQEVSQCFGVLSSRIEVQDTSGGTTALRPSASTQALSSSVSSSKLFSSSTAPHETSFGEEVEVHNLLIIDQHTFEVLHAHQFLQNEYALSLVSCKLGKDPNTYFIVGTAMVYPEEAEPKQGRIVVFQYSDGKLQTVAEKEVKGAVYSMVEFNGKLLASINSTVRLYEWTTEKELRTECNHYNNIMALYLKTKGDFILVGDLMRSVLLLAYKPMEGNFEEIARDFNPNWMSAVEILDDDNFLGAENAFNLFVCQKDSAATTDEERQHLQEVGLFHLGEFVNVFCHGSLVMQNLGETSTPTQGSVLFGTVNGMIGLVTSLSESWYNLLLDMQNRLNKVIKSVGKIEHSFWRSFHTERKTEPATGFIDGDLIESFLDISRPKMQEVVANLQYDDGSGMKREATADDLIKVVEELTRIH
# T1 sequence (Q96SW2 whole entry, looked up): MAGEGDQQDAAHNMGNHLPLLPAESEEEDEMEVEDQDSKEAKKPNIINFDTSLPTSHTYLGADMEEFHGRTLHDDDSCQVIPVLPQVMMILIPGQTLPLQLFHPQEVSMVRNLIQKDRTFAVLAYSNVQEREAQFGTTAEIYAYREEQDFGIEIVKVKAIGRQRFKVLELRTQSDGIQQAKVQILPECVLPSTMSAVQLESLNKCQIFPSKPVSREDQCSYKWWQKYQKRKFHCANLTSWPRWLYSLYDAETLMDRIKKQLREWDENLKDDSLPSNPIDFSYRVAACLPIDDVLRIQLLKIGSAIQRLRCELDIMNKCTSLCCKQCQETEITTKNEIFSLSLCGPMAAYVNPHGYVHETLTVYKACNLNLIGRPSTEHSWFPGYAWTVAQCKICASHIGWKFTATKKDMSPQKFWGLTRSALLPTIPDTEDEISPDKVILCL
# Outline: (§1)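 RS4;11 (wild-type p53) or RS4;11/IRMI-2 (MDM2 inhibitor-resistant derivative, mutant p53) cells kept in RPMI 1640 with 10% FBS at 37 °C, 5% CO₂. 2×10^6 cells/well treated at the indicated concentrations and times, then lysed in ice-cold lysis buffer with protease inhibitor. GSPT1 detected by Western blot with a specific antibody.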
# [2] = target: T1, Protein cereblon/Eukaryotic peptide chain release factor GTP-binding subunit ERF3A/DNA damage-binding protein 1/Cullin-4A (Homo sapiens); assay: Protac activity at GSPT1/CUL4/DDB1/CRBN in human RS4:11 cells expressing wild type p53 assessed as decrease in GSPT1 protein level at 1 to 3 uM after 24 hrs by Western blot analysis; assay type: cell-based; outline: as §1
# [3] = target: Eukaryotic peptide chain release factor GTP-binding subunit ERF3A (Homo sapiens, UniProt P15170); assay: Induction of GSPT1 degradation in human RS4:11 cells measured after 24 hrs by Western blot analysis; assay type: cell-based
# Eukaryotic peptide chain release factor GTP-binding subunit ERF3A, sequence (P15170 whole entry): as the sequence (P15170 whole entry, looked up) above
# RS4-11 [4] = assay: Antiproliferative activity against human RS4:11 cells expressing wild type p53 assessed as cell growth inhibition after 4 days by WST-8 assay; assay type: functional, cell-based; settings: RS4-11, 96 h
# Outline: (§2)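 Leukemia cells seeded at 10000–20000 cells/well, breast cancer lines at 5000–10000 cells/well. Serially diluted compound added, then 4 days at 37 °C, 5% CO2. Growth read with WST-8 reagent after at least 1 h, absorbance at 450 nm. RS4;11, MOLM-13 and breast lines were grown in RPMI 1640; MV-4-11 and HL-60 in IMDM; all with 10% FBS. Mean ± SE, at least three independent experiments.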
# [5] = (§3) Antiproliferative activity against human RS4:11/IRMI-2 cells harboring p53 hotspot mutation Y236H/R249G assessed as cell growth inhibition after 4 days by WST-8 assay; assay type: functional, cell-based; settings: RS4-11, 96 h; outline: as §2
# [6] = target: T2, E3 ubiquitin-protein ligase Mdm2 (Homo sapiens, UniProt Q00987); assay: Displacement of PMDM6-F fluorescent probe from human recombinant His-tagged MDM2 (1 to 118 residues) after 15 mins by fluorescence polarization assay
# Outline: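 Recombinant human His-tagged MDM2 (residues 1–118) with a FAM-labelled p53-based peptide as fluorescent probe; competitive fluorescence-polarization binding. Mean ± standard error from at least three independent experiments.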
# Target sequence in this assay (Q00987 whole entry, the tested form may be a part): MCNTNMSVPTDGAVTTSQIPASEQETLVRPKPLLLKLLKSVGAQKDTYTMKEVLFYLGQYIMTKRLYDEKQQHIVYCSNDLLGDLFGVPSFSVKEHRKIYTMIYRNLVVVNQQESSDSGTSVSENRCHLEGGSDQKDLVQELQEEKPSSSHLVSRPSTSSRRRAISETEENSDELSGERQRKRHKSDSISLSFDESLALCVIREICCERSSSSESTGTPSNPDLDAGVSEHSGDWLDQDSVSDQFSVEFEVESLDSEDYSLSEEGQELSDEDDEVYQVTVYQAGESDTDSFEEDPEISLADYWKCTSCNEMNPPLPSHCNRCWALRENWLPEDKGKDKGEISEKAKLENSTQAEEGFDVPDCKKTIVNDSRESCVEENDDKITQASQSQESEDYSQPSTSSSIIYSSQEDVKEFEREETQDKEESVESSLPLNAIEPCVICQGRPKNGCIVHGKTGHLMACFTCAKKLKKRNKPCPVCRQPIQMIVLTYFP
# RS4-11 [7] = assay: Antiproliferative activity against human RS4:11 cells expressing wild type p53 assessed as MDM2-independent cell growth inhibition after 4 days by WST-8 assay; assay type: functional, cell-based; settings: RS4-11, 96 h; outline: as §2
# [8] = Antiproliferative activity against human RS4:11/IRMI-2 cells harboring p53 hotspot mutation Y236H/R249G assessed as MDM2-independent cell growth inhibition after 4 days by WST-8 assay; assay type: functional, cell-based; settings: RS4-11, 96 h; outline: as §2
# [9] = target: T1, Protein cereblon/Eukaryotic peptide chain release factor GTP-binding subunit ERF3A/DNA damage-binding protein 1/Cullin-4A (Homo sapiens); assay: Protac activity at GSPT1/CUL4/DDB1/CRBN in human RS4:11 cells expressing wild type p53 assessed as decrease in GSPT1 protein level after 2 hrs by Western blot analysis; assay type: cell-based; outline: as §1
# [10] = target: T1, Protein cereblon/Eukaryotic peptide chain release factor GTP-binding subunit ERF3A/DNA damage-binding protein 1/Cullin-4A (Homo sapiens); assay: Protac activity at GSPT1/CUL4/DDB1/CRBN in human RS4:11/IRMI-2 cells harboring p53 hotspot mutation Y236H/R249G assessed as decrease in GSPT1 protein level after 2 hrs by Western blot analysis; assay type: cell-based; outline: as §1
# MDA-MB-231 [11] = assay: Antiproliferative activity against human MDA-MB-231 cells transfected with MDM2 siRNA assessed as cell growth inhibition after 4 days by WST-8 assay; assay type: functional, cell-based; settings: MDA-MB-231, 96 h
# Outline: (§4)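 MDA-MB-231 or MDA-MB-468 cells transfected for 2 days using Lipofectamine RNAiMAX with MDM2 siRNA, one of two CRBN siRNAs, or non-targeting control siRNA. Compound then added and growth read by WST-8 at 450 nm.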
# MV4-11 = assay: Antiproliferative activity against human MV4-11 cells expressing wild type p53 assessed as cell growth inhibition after 4 days by WST-8 assay; assay type: functional, cell-based; settings: MV4-11, 96 h; outline: as §2
# MDA-MB-231 [12] = assay: Antiproliferative activity against human MDA-MB-231 cells harboring mutant p53 assessed as cell growth inhibition after 4 days by WST-8 assay; assay type: functional, cell-based; outline: as §2
# MDA-MB-468 [13] = assay: Antiproliferative activity against human MDA-MB-468 cells transfected with CRBN siRNA LQ-021086-10-0002 assessed as cell growth inhibition after 4 days by WST-8 assay; assay type: functional, cell-based; settings: MDA-MB-468, 96 h; outline: as §4
# RS4-11 [14] = assay: Antiproliferative activity against human RS4:11 cells expressing wild type p53 assessed as cell growth inhibition without interaction with cereblon after 4 days by WST-8 assay; assay type: functional, cell-based; settings: RS4-11, 96 h; outline: as §2
# [15] = target: T2, E3 ubiquitin-protein ligase Mdm2; assay: Induction of MDM2 degradation in human RS4:11 cells assessed as upregulation of MDM2 at 1000 to 3000 nM after 1 hr by Western blot analysis; assay type: cell-based
# Outline: (§5)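 Western blots of MDM2 and p53 protein were run on RS4;11 cells (wild-type p53) in RPMI 1640 with 10% FBS. 2×10^6 cells/well were treated at the indicated concentrations for 1 h or 2 h. Lysis was in ice-cold buffer with protease inhibitor, followed by probing with specific antibodies.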
# Target sequence in this assay (Q00987 whole entry, looked up, the tested form may be a part): as the sequence (Q00987 whole entry, the tested form may be a part) above
# MDA-MB-468 [16] = assay: Antiproliferative activity against human MDA-MB-468 cells assessed as cell growth inhibition after 4 days in presence of control siRNA for 3 days followed by compound treatment by WST-8 assay; assay type: functional, cell-based
# MDA-MB-231 [17] = assay: Antiproliferative activity against human MDA-MB-231 cells assessed as cell growth inhibition after 4 days in presence of control siRNA for 3 days followed by compound treatment by WST-8 assay; assay type: functional, cell-based
# [18] = Antiproliferative activity against human RS4:11/IRMI-2 cells harboring p53 hotspot mutation Y236H/R249G assessed as cell growth inhibition without interaction with cereblon after 4 days by WST-8 assay; assay type: functional, cell-based; settings: RS4-11, 96 h; outline: as §2
# MDA-MB-468 [19] = assay: Antiproliferative activity against human MDA-MB-468 cells transfected with MDM2 siRNA assessed as cell growth inhibition after 4 days by WST-8 assay; assay type: functional, cell-based; settings: MDA-MB-468, 96 h; outline: as §4
# MDA-MB-468 [20] = assay: Antiproliferative activity against human MDA-MB-468 cells harboring mutant p53 assessed as cell growth inhibition after 4 days by WST-8 assay; assay type: functional, cell-based; outline: as §2
# MOLM-13 = assay: Antiproliferative activity against human MOLM13 cells expressing wild type p53 assessed as cell growth inhibition after 4 days by WST-8 assay; assay type: functional, cell-based; settings: MOLM-13, 96 h; outline: as §2
# MDA-MB-231 [21] = assay: Antiproliferative activity against human MDA-MB-231 cells transfected with CRBN siRNA LQ-021086-10-0002 assessed as cell growth inhibition after 4 days by WST-8 assay; assay type: functional, cell-based; settings: MDA-MB-231, 72 h, in the assay text read “after 3 days” for “after 4 days”; outline: as §4
# MDA-MB-231 [22] = assay: Antiproliferative activity against human MDA-MB-231 cells harboring mutant p53 assessed as cell growth inhibition without interaction with cereblon after 4 days by WST-8 assay; assay type: functional, cell-based; settings: MDA-MB-231, 96 h
# MDA-MB-231 [23] = assay: Antiproliferative activity against human MDA-MB-231 cells assessed as cell growth inhibition after 4 days in presence of control siRNA for 2 days followed by compound treatment by WST-8 assay; assay type: functional, cell-based; outline: as §4
# HL-60 = assay: Antiproliferative activity against human HL60 cells with lack of p53 assessed as cell growth inhibition after 4 days by WST-8 assay; assay type: functional, cell-based; outline: as §2
# MDA-MB-231 [24] = assay: Antiproliferative activity against human MDA-MB-231 cells transfected with CRBN siRNA LQ-021086-11-0002 assessed as cell growth inhibition after 4 days by WST-8 assay; assay type: functional, cell-based; settings: MDA-MB-231, 96 h; outline: as §4
# MDA-MB-468 [25] = assay: Antiproliferative activity against human MDA-MB-468 cells transfected with CRBN siRNA LQ-021086-11-0002 assessed as cell growth inhibition after 4 days by WST-8 assay; assay type: functional, cell-based; settings: MDA-MB-468, 96 h; outline: as §4
# MDA-MB-468 [26] = assay: Antiproliferative activity against human MDA-MB-468 cells harboring mutant p53 assessed as cell growth inhibition without interaction with cereblon after 4 days by WST-8 assay; assay type: functional, cell-based; settings: MDA-MB-468, 96 h
# MDA-MB-468 [27] = assay: Antiproliferative activity against human MDA-MB-468 cells assessed as cell growth inhibition after 4 days in presence of control siRNA for 2 days followed by compound treatment by WST-8 assay; assay type: functional, cell-based; outline: as §4
# Homo sapiens = species: Homo sapiens; assay: as §3; assay type: functional, cell-based; outline: as §2
# [28] = target: T2, E3 ubiquitin-protein ligase Mdm2; assay: Induction of MDM2 degradation in human RS4:11 cells assessed as upregulation of p53 at 1000 to 3000 nM after 1 hr by Western blot analysis; assay type: cell-based; outline: as §5
# Target sequence in this assay (Q00987 whole entry, looked up, the tested form may be a part): as the sequence (Q00987 whole entry, the tested form may be a part) above
compound,measurement,setting,value
O=C1CCC(N2Cc3c(NC(=O)[C@@H]4NC5(CCCCC5)[C@@]5(C(=O)Nc6cc(Cl)ccc65)[C@H]4c4cccc(Cl)c4F)cccc3C2=O)C(=O)N1 (some centres undefined),Activity,[1],Active
same,Activity,[2],Active
same,DC50,[3],2300 nM
same,IC50,RS4-11 [4],760 nM
same,IC50,[5],2580 nM
O=C1CCC(N2Cc3c(CCCCCNC(=O)[C@@H]4NC5(CCCCC5)[C@@]5(C(=O)Nc6ccccc65)[C@H]4c4ccccc4F)cccc3C2=O)C(=O)N1 (some centres undefined),IC50,[6],> 20000 nM
same,IC50,RS4-11 [7],4.1 nM
same,IC50,[8],3.7 nM
O=C1CCC(N2Cc3c(CCCOCCNC(=O)[C@@H]4NC5(CCCCC5)[C@@]5(C(=O)Nc6cc(Cl)ccc65)[C@H]4c4cccc(Cl)c4F)cccc3C2=O)C(=O)N1 (some centres undefined),Activity,[9],Active
same,DC50,[3],1.8 nM
same,IC50,RS4-11 [4],3.6 nM
same,Activity,[10],Active
same,IC50,[5],3.5 nM
O=C1CCC(N2Cc3c(CCCNC(=O)[C@@H]4NC5(CCCCC5)[C@@]5(C(=O)Nc6cc(Cl)ccc65)[C@H]4c4cccc(Cl)c4F)cccc3C2=O)C(=O)N1 (some centres undefined),Activity,[1],Active
same,Activity,[2],Active
same,DC50,[3],120 nM
same,IC50,RS4-11 [4],130 nM
same,IC50,[5],180 nM
CNC(=O)[C@@H]1NC2(CCCCC2)[C@@]2(C(=O)Nc3cc(Cl)ccc32)[C@H]1c1cccc(Cl)c1F,IC50,MDA-MB-231 [11],> 10000 nM
same,IC50,MV4-11,898 nM
same,growth inhibition (GI),MDA-MB-231 [12],inactive
same,IC50,MDA-MB-468 [13],> 3000 nM
same,IC50,RS4-11 [14],1110 nM
same,Activity,[15],inactive
same,IC50,MDA-MB-468 [16],> 3000 nM
same,IC50,MDA-MB-231 [17],> 3000 nM
same,IC50,[18],9580 nM
same,IC50,MDA-MB-468 [19],> 10000 nM
same,growth inhibition (GI),MDA-MB-468 [20],inactive
same,Activity,[9],inactive
same,IC50,MOLM-13,1240 nM
same,IC50,MDA-MB-231 [21],> 3000 nM
same,IC50,MDA-MB-231 [22],> 10000 nM
same,IC50,MDA-MB-231 [23],> 10000 nM
same,growth inhibition (GI),HL-60,inactive
same,IC50,[6],48.1 nM
same,IC50,MDA-MB-231 [24],> 3000 nM
same,IC50,RS4-11 [4],669 nM
same,IC50,RS4-11 [7],1490 nM
same,IC50,MDA-MB-468 [25],> 3000 nM
same,IC50,MDA-MB-468 [26],> 10000 nM
same,Activity,[10],inactive
same,IC50,MDA-MB-468 [27],> 10000 nM
same,IC50,[8],> 10000 nM
same,growth inhibition (GI),Homo sapiens,inactive
same,Activity,[28],Active
O=C1CCC(N2Cc3c(CCCCCNC(=O)[C@@H]4NC5(CCCCC5)[C@@]5(C(=O)Nc6ccccc65)[C@H]4c4ccccc4)cccc3C2=O)C(=O)N1 (some centres undefined),IC50,[6],> 20000 nM
same,IC50,RS4-11 [7],48.6 nM
same,IC50,[8],60.9 nM

# Reference: ChEMBL document CHEMBL4321819, “Simple Structural Modifications Converting a Bona fide MDM2 PROTAC Degrader into a Molecular Glue Molecule: A Cautionary Tale in the Design of PROTAC Degraders” (J Med Chem, 2019)
